# Assay results reported in paper PMC5615155 (Toxicology Reports, 2017).
# Where “and” joins values, the source holds several entries; their conditions need not be identical. Identical values can stand only once. Entries after “also recorded” stand apart in the source; their conditions may differ.
# Assays:
# [1] = target: T1, CYP1A2 (Homo sapiens, UniProt P05177); assay: CYP inhibition, spectrofluorimetric; assay type: biochemical; settings: recombinant human CYP1A2 expressed in insect Sf9 cells
# T1 sequence (P05177 1-516): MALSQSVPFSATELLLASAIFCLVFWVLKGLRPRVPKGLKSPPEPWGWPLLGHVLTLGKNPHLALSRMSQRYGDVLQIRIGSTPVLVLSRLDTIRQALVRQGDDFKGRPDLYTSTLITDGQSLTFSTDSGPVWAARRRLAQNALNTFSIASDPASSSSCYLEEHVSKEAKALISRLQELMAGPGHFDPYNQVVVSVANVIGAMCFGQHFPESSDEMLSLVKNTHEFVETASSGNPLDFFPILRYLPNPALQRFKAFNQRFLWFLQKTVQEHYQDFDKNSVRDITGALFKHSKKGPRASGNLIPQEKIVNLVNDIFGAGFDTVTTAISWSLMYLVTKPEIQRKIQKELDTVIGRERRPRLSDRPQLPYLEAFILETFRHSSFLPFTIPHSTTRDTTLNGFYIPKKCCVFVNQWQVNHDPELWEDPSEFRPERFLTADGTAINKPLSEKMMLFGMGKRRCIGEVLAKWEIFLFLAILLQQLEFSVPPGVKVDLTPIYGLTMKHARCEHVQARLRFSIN
# Summary of the method: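 Inhibition was assayed with recombinant human CYP isoforms expressed in insect Sf9 cells. Turnover of spectrofluorimetric substrates was read by fluorescence. Test compound was tested at a single concentration of 10 μM.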
# [2] = in vitro microsomal metabolism; assay type: in vitro ADME, human; settings: 10 μM, 0.5 mg/mL, +NADPH, 120 min
# [3] = single-dose pharmacokinetics and oral bioavailability; assay type: in vivo, Sprague-Dawley rats; settings: for clearance: CL, S2218 iv 1 mg/kg bw
# [4] = excretion in feces and urine; assay type: in vivo, Sprague-Dawley rats
# [5] = system: E. coli strain WP2 uvrA; assay: bacterial reverse mutation test; assay type: cell-based; settings: 100–5000 μg/plate, plate incorporation, ±S9
# Summary of the method: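 GLP plate-incorporation Ames test per OECD 471 with S. typhimurium TA98, TA100, TA1535, TA1537 and E. coli WP2 uvrA, ± Aroclor 1254-induced male rat liver S9. An initial toxicity-mutation phase (1.5–5000 μg/plate) set the range for the confirmatory assay at 100, 333, 1000, 3333 and 5000 μg/plate. Negative and positive controls were included. Toxicity and precipitate were noted.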
# [6] = toxicokinetics in 13-week dietary study; assay type: in vivo, Sprague-Dawley rats
# [7] = solubility / dissolution; assay type: physicochemical; settings: S8069 at 10 mg/mL; S2218 at all dose levels
# [8] = female, Sprague-Dawley, rat, plasma, iv, 1 mg/kg
# [9] = female, Sprague-Dawley, rat, plasma, po, 10 mg/kg
# [10] = female, Sprague-Dawley, rat, plasma, po, 30 mg/kg
# [11] = female, Sprague-Dawley, rat, plasma, po, 100 mg/kg
# [12] = male, Sprague-Dawley, rat, plasma, iv, 1 mg/kg
# [13] = male, Sprague-Dawley, rat, plasma, po, 10 mg/kg
# [14] = male, Sprague-Dawley, rat, plasma, po, 30 mg/kg
# [15] = male, Sprague-Dawley, rat, plasma, po, 100 mg/kg
smiles,measurement,setting,value
"Cc1cc(C(=O)NC(C)(C)COc2cccc3c2C(N)=NS(=O)(=O)N3)cc(C)n1 [S2218, N-(1-((4-amino-2,2-dioxido-1H-benzo[c][1,2,6]thiadiazin-5-yl)oxy)-2-methylpropan-2-yl)-2,6-dimethylisonicotinamide]",inhibition at 10 μM,[1],≤ 7%
same,% MS (EIC) peak area of parent relative to time 0,[2],98.4 ± 0.4%
same,female/male ratio of mean AUClast,[3]; IV 1 mg/kg,0.88
same,female/male ratio of mean Cmax,[3]; IV 1 mg/kg,1.06
same,t1/2,"[3]; S2218 oral gavage 10 mg/kg bw, M, 10 mg/kg",45.8 ± 4.38 min
same,bioavailability,"[3]; both, Sprague-Dawley, rat, plasma, po, %F, both test articles, male and female rats, all doses",0.14 to 0.77%
same,AUC(0-t),[3]; [8],440 ± 57.1 ng·h/mL
same,Cmax,[3]; [8],3150 ± 399 ng/mL
same,Tmax,[3]; [8],1.98 min
same,Vd,[3]; [8],0.575 L/kg
same,clearance,"[3]; female, Sprague-Dawley, rat, plasma, iv, 1 mg/kg, F",38.3 mL/min/kg
same,half-life,"[3]; female, Sprague-Dawley, rat, plasma, iv, 1 mg/kg, t1/2, S2218 iv 1 mg/kg bw, F",10.4 ± 0.24 min
same,AUC(0-t),[3]; [9],19.1 ± 10.5 ng·h/mL
same,Cmax,[3]; [9],22.1 ± 8.55 ng/mL
same,Tmax,[3]; [9],18.8 ± 7.5 min
same,AUC(0-t),[3]; [10],37.7 ± 14 ng·h/mL
same,Cmax,[3]; [10],36.8 ± 14.8 ng/mL
same,Tmax,[3]; [10],18.8 ± 7.5 min
same,AUC(0-t),[3]; [11],65.9 ± 34.6 ng·h/mL
same,Cmax,[3]; [11],38.7 ± 20.4 ng/mL
same,Tmax,[3]; [11],15 min
same,half-life,"[3]; female, Sprague-Dawley, rat, plasma, po, mean t1/2 of S2218 in plasma, oral dose of S2218 or S8069, female rats",45 to 75 min
same,CL as % of hepatic blood flow,"[3]; iv, F",69.6%
same,Vss as % of total body water volume,"[3]; iv, F",86.1%
same,CL as % of hepatic blood flow,"[3]; iv, M",60.9%
same,Vss as % of total body water volume,"[3]; iv, M",80.2%
same,AUC(0-t),[3]; [12],500 ± 47.9 ng·h/mL
same,Cmax,[3]; [12],2980 ± 291 ng/mL
same,Tmax,[3]; [12],1.98 min
same,Vd,[3]; [12],0.536 L/kg
same,clearance,"[3]; male, Sprague-Dawley, rat, plasma, iv, 1 mg/kg, M",33.5 mL/min/kg
same,half-life,"[3]; male, Sprague-Dawley, rat, plasma, iv, 1 mg/kg, t1/2, S2218 iv 1 mg/kg bw, M",11.1 ± 1.56 min
same,AUC(0-t),[3]; [13],18.1 ± 4.84 ng·h/mL
same,Cmax,[3]; [13],16.8 ± 6.03 ng/mL
same,Tmax,[3]; [13],18.8 ± 7.5 min
same,AUC(0-t),[3]; [14],33.2 ± 20.7 ng·h/mL
same,Cmax,[3]; [14],31.2 ± 14.6 ng/mL
same,Tmax,[3]; [14],22.5 ± 8.64 min
same,AUC(0-t),[3]; [15],96.6 ± 31.4 ng·h/mL
same,Cmax,[3]; [15],76.3 ± 28.8 ng/mL
same,Tmax,[3]; [15],20 ± 8.64 min
same,half-life,"[3]; male, Sprague-Dawley, rat, plasma, po, mean t1/2 of S2218 in plasma, oral dose of S2218 or S8069, male rats",40.2 to 51.6 min
same,% Recovery of S2218,"[4]; feces + urine, female, 0–72 h",90.0% and 90.0 ± 7.5%
same,% Recovery of S2218,"[4]; feces + urine, male, 0–72 h",82.1% and 82.1 ± 15.4%
same,% Recovery of S2218,"[4]; feces + urine, overall (M+F), 0–72 h",86.07%
same,% Recovery of S2218,"[4]; feces, female, 0–24 h",82.19% and 82.19 ± 10.89%
same,% Recovery of S2218,"[4]; feces, female, 0–72 h",89.79% and 89.79 ± 7.63%
same,% Recovery of S2218,"[4]; feces, female, 24–48 h",7.504 ± 6.517%
same,% Recovery of S2218,"[4]; feces, female, 48–72 h",0.152 ± 0.062%
same,% Recovery of S2218,"[4]; feces, male, 0–24 h, S8069 10 mg/kg bw oral",76.68% and 76.68 ± 13.82%
same,% Recovery of S2218,"[4]; feces, male, 0–72 h",82.08% and 82.08 ± 15.35%
same,% Recovery of S2218,"[4]; feces, male, 24–48 h",5.247 ± 4.432%
same,% Recovery of S2218,"[4]; feces, male, 48–72 h",0.298 ± 0.225%
same,% Recovery of S2218,"[4]; urine, female, 0–24 h",0.202 ± 0.216%
same,% Recovery of S2218,"[4]; urine, female, 0–72 h",0.230% and 0.230 ± 0.252%
same,% Recovery of S2218,"[4]; urine, female, 24–48 h",0.020 ± 0.027%
same,% Recovery of S2218,"[4]; urine, female, 48–72 h",0.008 ± 0.010%
same,% Recovery of S2218,"[4]; urine, male, 0–24 h",0.036 ± 0.025%
same,% Recovery of S2218,"[4]; urine, male, 0–72 h",0.044% and 0.044 ± 0.022%
same,% Recovery of S2218,"[4]; urine, male, 24–48 h",0.007 ± 0.004%
same,% Recovery of S2218,"[4]; urine, male, 48–72 h",0.001 ± 0.001%
same,% Recovery of S2218,"[4]; urine, overall (M+F), 0–72 h",0.137%
same,"Reverse mutation (in vitro), result",[5],not mutagenic; also recorded: Negative
same,ACUM Ratio (dose-normalized AUC0-24h Day 91/Day 7),"[6]; 30 mg/kg bw, M + F",1.88
same,ACUM Ratio (dose-normalized AUC0-24h Day 91/Day 7),"[6]; 70 mg/kg bw, M + F",0.954
same,ACUM Ratio (dose-normalized AUC0-24h Day 91/Day 7),"[6]; 140 mg/kg bw, F",0.768
same,ACUM Ratio (dose-normalized AUC0-24h Day 91/Day 7),"[6]; 140 mg/kg bw, M",4.55
same,ACUM Ratio (dose-normalized AUC0-24h Day 91/Day 7),"[6]; 140 mg/kg bw, M + F",2.30
same,state in 1% methylcellulose dosing formulation,[7],formed a suspension
